Test results reported in ChEMBL document CHEMBL4400568, “The design of 1,4-naphthoquinone derivatives and mechanisms underlying apoptosis induction through ROS-dependent MAPK/Akt/STAT3 pathways in human lung cancer cells” (Bioorg Med Chem, 2019).
Active and inactive are the calls of the source. No cut-off for these calls is given here.

Key:
[1] = system: NCI-H23; experiment: Cytotoxicity against human NCI-H23 cells assessed as reduction in cell viability after 24 hrs by MTT assay; assay type: functional, cell-based
How it was run: (§1)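 Log-phase cells seeded at 1 × 10⁴ per well. Lung cancer lines (A549, NCI-H23, NCI-H460) and normal lines (IMR-90, QSG-7701, HEK-293A) each exposed to 1, 3, 10, 30 and 100 μM for 24 h. MTT (5 mg/mL stock) added for 2 h at 37°C, formazan dissolved in DMSO, absorbance read at 490 nm. Three independent experiments, mean ± SD.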

[2] = system: NCI-H460; experiment: Cytotoxicity against human NCI-H460 cells assessed as reduction in cell viability after 24 hrs by MTT assay; assay type: functional, cell-based; how it was run: as §1
[3] = system: IMR-90; experiment: Cytotoxicity against human IMR90 cells assessed as reduction in cell viability after 24 hrs by MTT assay; assay type: cell-based; conditions: imr-90, 24 h; how it was run: as §1
[4] = Cytotoxicity against human QSG7701 cells assessed as reduction in cell viability after 24 hrs by MTT assay; assay type: cell-based; how it was run: as §1
[5] = Cytotoxicity against HEK293A cells assessed as reduction in cell viability after 24 hrs by MTT assay; assay type: cell-based; conditions: human, hek293-a; how it was run: as §1
[6] = system: A549; experiment: Induction of apoptosis in human A549 cells assessed as early apoptotic cells at 3 uM after 3 hrs by Annexin V-FITC/propidium iodide staining-based flow cytometric analysis (reference value: 2.73%); assay type: functional
[7] = system: A549; experiment: Induction of apoptosis in human A549 cells assessed as late apoptotic cells at 3 uM after 3 hrs by Annexin V-FITC/propidium iodide staining-based flow cytometric analysis (reference value: 4.52%); assay type: functional
[8] = system: A549; experiment: Induction of apoptosis in human A549 cells assessed as early apoptotic cells at 3 uM after 6 hrs by Annexin V-FITC/propidium iodide staining-based flow cytometric analysis (reference value: 2.73%); assay type: functional
[9] = system: A549; experiment: Induction of apoptosis in human A549 cells assessed as late apoptotic cells at 3 uM after 6 hrs by Annexin V-FITC/propidium iodide staining-based flow cytometric analysis (reference value: 4.52%); assay type: functional
[10] = system: A549; experiment: Induction of apoptosis in human A549 cells assessed as early apoptotic cells at 3 uM after 12 hrs by Annexin V-FITC/propidium iodide staining-based flow cytometric analysis (reference value: 2.73%); assay type: functional
[11] = system: A549; experiment: Induction of apoptosis in human A549 cells assessed as late apoptotic cells at 3 uM after 12 hrs by Annexin V-FITC/propidium iodide staining-based flow cytometric analysis (reference value: 4.52%); assay type: functional
[12] = system: A549; experiment: Induction of apoptosis in human A549 cells assessed as early apoptotic cells at 3 uM after 24 hrs by Annexin V-FITC/propidium iodide staining-based flow cytometric analysis (reference value: 2.73%); assay type: functional
[13] = system: A549; experiment: Induction of apoptosis in human A549 cells assessed as late apoptotic cells at 3 uM after 24 hrs by Annexin V-FITC/propidium iodide staining-based flow cytometric analysis (reference value: 4.52%); assay type: functional

## O=c1[nH]cc(F)c(=O)[nH]1 [FLUOROURACIL]
[1]
  Activity: Active
[2]
  Activity: Active
[3]
  Activity: Toxic
[4]
  Activity: Toxic
[5]
  Activity: Toxic
[6]
  Activity: 7.91%
[7]
  Activity: 4.75%
[8]
  Activity: 10.68%
[9]
  Activity: 4.6%
[10]
  Activity: 13.87%
[11]
  Activity: 5.83%
[12]
  Activity: 23.86%
[13]
  Activity: 4.22%
